Laboratory results taken from ChEMBL document CHEMBL2016498, “Synthesis and antiviral activity of a series of 1'-substituted 4-aza-7,9-dideazaadenosine C-nucleosides” (Bioorg Med Chem Lett, 2012).

Legend:
[1] = tested on: Hepatitis C virus; experiment: Antiviral activity against Hepatitis C virus genotype 1b infected in human HuH7 cells assessed as inhibition of virus induced cytopathic effect after 24 hrs by MTS assay; type: functional, organism-based, Hepacivirus hominis; settings: Huh-7, 24 h
[2] = Selectivity ratio of CC50 for human HuH7 cells to EC50 for Hepatitis C virus genotype 1b; type: ADME, cell-based, Huh-7; settings: read-out: Ratio CC50/EC50
Outline: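 Anti-HCV EC50 was measured in a subgenomic HCV replicon cell assay, and CC50 was measured in the host cells of the same assay. The selectivity index was calculated as CC50/EC50.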

[3] = tested on: Huh-7; experiment: (§1) Cytotoxicity against human HuH7 cells by MTS assay; type: cell-based; settings: huh-7
[4] = tested on: Hepatitis C virus; experiment: Inhibition of Hepatitis C virus genotype 1b NS5B RNA-dependent RNA polymerase using [33P]ATP after 90 mins by phosphoimaging; set-up: species or system Hepatitis C virus subtype 1b; settings: 1.5 h
Outline: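 Uses recombinant GT1b NS5B in 50 mM Tris–HCl pH 7.5 with 10 mM KCl, 1 mM DTT, 5 mM MgCl2, 0.2 unit/μL RNAsin and 0.01% BSA (final concentrations). 75 nM enzyme is pre-incubated with 4 ng/μL (50 nM) heteropolymer sshRNA template for 5 min at rt. Inhibitor is then added and incubated 5 min at RT.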

[5] = tested on: MDCK; experiment: Cytotoxicity against dog MDCK cells by MTS assay; type: cell-based, Canis lupus familiaris
Outline: (§2)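 CC50 measured in the uninfected host cells used in each CPE assay. Compound cytotoxicity is read out by MTS dye reduction.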

[6] = tested on: dengue virus type 2; experiment: Antiviral activity against Dengue virus type 2 New Guinea C infected in african green monkey Vero E6 cells assessed as inhibition of virus induced cytopathic effect after 24 hrs by MTS assay; type: functional, organism-based
[7] = tested on: MRC5; experiment: Cytotoxicity against human MRC5 cells by MTS assay; type: cell-based; outline: as §2
[8] = tested on: West Nile virus; experiment: Antiviral activity against West nile virus NY99 infected in african green monkey Vero cells assessed as inhibition of virus induced cytopathic effect after 24 hrs by MTS assay; type: functional, organism-based; settings: NY-99, Vero
[9] = tested on: Coxsackievirus A21; experiment: Antiviral activity against Coxsackievirus A21 infected in human MRC5 cells assessed as inhibition of virus induced cytopathic effect after 24 hrs by MTS assay; type: functional, organism-based; settings: Enterovirus C, MRC5, 24 h
Outline: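 EC50 taken from a cytoprotection (CPE) assay. Protection of virus-infected host cells is read out by MTS dye reduction. The Coxsackie A assay uses MRC-5 cells with strain A7 or A21.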

[10] = tested on: Vero; experiment: Cytotoxicity against african green monkey Vero cells by MTS assay; type: cell-based; settings: chlorocebus sabaeus; outline: as §2
[11] = tested on: HeLa; experiment: Cytotoxicity against human HeLa cells by MTS assay; type: cell-based; outline: as §2
[12] = tested on: Influenza A virus; experiment: Antiviral activity against Influenza A virus H3N2 infected in MDCK cells assessed as inhibition of virus induced cytopathic effect after 24 hrs by MTS assay; type: functional, organism-based
[13] = tested on: Human respirovirus 3; experiment: Antiviral activity against Parainfluenza 3 C 243 infected in african green monkey Vero cells assessed as inhibition of virus induced cytopathic effect after 24 hrs by MTS assay; type: functional, organism-based; settings: Human respirovirus 3, C 243, Vero
[14] = as §1; type: cell-based, Huh-7; settings: HuH7 cells
[15] = Antiviral activity against Coxsackievirus A7 infected in human MRC5 cells assessed as inhibition of virus induced cytopathic effect after 24 hrs by MTS assay; type: functional, cell-based; settings: Enterovirus A, MRC5, 24 h
Outline: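 Cytoprotection (CPE) assay in MRC-5 cells infected with Coxsackie A strain A7 or A21. MTS dye reduction read out both protection from virus-induced CPE and compound cytotoxicity, giving EC50 and CC50.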

[16] = tested on: Yellow fever virus; experiment: Antiviral activity against Yellow fever virus 17D infected in human HeLa cells assessed as inhibition of virus induced cytopathic effect after 24 hrs by MTS assay; type: functional, cell-based
[17] = tested on: SARS-CoV; experiment: Antiviral activity against SARS coronavirus Toronto-2 infected in african green monkey Vero cells assessed as inhibition of virus induced cytopathic effect after 24 hrs by MTS assay; type: functional, organism-based; settings: Severe acute respiratory syndrome-related coronavirus, Toronto-2, Vero
[18] = tested on: Vero; experiment: Cytotoxicity against african green monkey Vero E6 cells by MTS assay; type: cell-based; settings: chlorocebus sabaeus; outline: as §2

SMILES	EC50 [1] [µM]	selectivity ratio [2]	CC50 [3] [µM]	IC50 [4] [µM]	CC50 [5] [µM]	EC50 [6] [µM]	CC50 [7] [µM]	EC50 [8] [µM]	EC50 [9] [µM]	CC50 [10] [µM]	EC50 [12] [µM]	EC50 [13] [µM]	CC50 [14] [µM]	EC50 [15] [µM]	EC50 [17] [µM]	CC50 [18] [µM]	further results
C#C[C@@]1(c2ccc3c(N)ncnn23)O[C@H](COP(=O)(OCCSC(=O)C(C)(C)C)OCCSC(=O)C(C)(C)C)[C@@H](O)[C@H]1O	6.01	< 10	26	–	–	–	–	–	–	–	–	–	–	–	–	–	–
CC(C)(C)C(=O)SCCOP(=O)(OCCSC(=O)C(C)(C)C)OC[C@H]1O[C@@](C)(c2ccc3c(N)ncnn23)[C@H](O)[C@@H]1O	0.078	< 10	0.73	–	–	–	–	–	–	–	–	–	–	–	–	–	–
C=C[C@@]1(c2ccc3c(N)ncnn23)O[C@H](COP(=O)(O)OP(=O)(O)OP(=O)(O)O)[C@@H](O)[C@H]1O	–	–	–	178	–	–	–	–	–	–	–	–	–	–	–	–	–
N#C[C@@]1(c2ccc3c(N)ncnn23)O[C@H](CO)[C@@H](O)[C@H]1O [GS-441524]	–	–	–	–	> 30	9.46	> 30	> 30	> 30	> 30	27.9	1.71	> 89	> 30	2.24	> 30	CC50 [11]: > 30 µM; EC50 [16]: 11 µM
N#C[C@@]1(c2ccc3c(N)ncnn23)O[C@H](COP(=O)(O)OP(=O)(O)OP(=O)(O)O)[C@@H](O)[C@H]1O [RDV-TP]	–	–	–	5.6	–	–	–	–	–	–	–	–	–	–	–	–	–
C#C[C@@]1(c2ccc3c(N)ncnn23)O[C@H](COP(=O)(O)OP(=O)(O)OP(=O)(O)O)[C@@H](O)[C@H]1O	–	–	–	232	–	–	–	–	–	–	–	–	–	–	–	–	–
C[C@@]1(c2ccc3c(N)ncnn23)O[C@H](CO)[C@@H](O)[C@H]1O	–	–	–	–	> 30	> 30	> 30	> 30	> 30	> 30	> 30	5.23	> 45	> 30	> 30	> 30	–
C=C[C@@]1(c2ccc3c(N)ncnn23)O[C@H](COP(=O)(OCCSC(=O)C(C)(C)C)OCCSC(=O)C(C)(C)C)[C@@H](O)[C@H]1O	3.43	< 10	12	–	–	–	–	–	–	–	–	–	–	–	–	–	–
C[C@@]1(c2ccc3c(N)ncnn23)O[C@H](COP(=O)(O)OP(=O)(O)OP(=O)(O)O)[C@@H](O)[C@H]1O	–	–	–	20	–	–	–	–	–	–	–	–	–	–	–	–	–
C=C[C@@]1(c2ccc3c(N)ncnn23)O[C@H](CO)[C@@H](O)[C@H]1O	> 89	–	–	–	> 30	> 30	> 30	> 30	> 30	> 30	> 30	> 30	> 89	> 30	14	> 30	–
CC(C)(C)C(=O)SCCOP(=O)(OCCSC(=O)C(C)(C)C)OC[C@H]1O[C@@](C#N)(c2ccc3c(N)ncnn23)[C@H](O)[C@@H]1O	0.085	40	3.2	–	–	–	–	–	–	–	–	–	–	–	–	–	–
C#C[C@@]1(c2ccc3c(N)ncnn23)O[C@H](CO)[C@@H](O)[C@H]1O	> 89	–	–	–	> 30	> 30	> 30	> 30	> 30	> 30	> 30	> 30	> 89	> 30	> 30	> 30	–
